Experimental data from ChEMBL document CHEMBL2203147 (ACS Med Chem Lett, 2011).
pKi: −log10 of the molar value. Calls of active or inactive are those of the source. No cut-off for these calls is given here.

How the values were obtained:
D(2) dopamine receptor = D(2) dopamine receptor (Rattus norvegicus, UniProt P61169); experiment: Displacement of [3H]Spiperone from Sprague-Dawley rat dopamine D2-like receptor after 90 mins
Rattus norvegicus [1] = species: Rattus norvegicus; experiment: Selectivity ratio of Ki for Sprague-Dawley rat dopamine D2-like receptor to Ki for Sprague-Dawley rat dopamine D3 receptor
D(3) dopamine receptor = D(3) dopamine receptor (Rattus norvegicus, UniProt P19020); experiment: Displacement of [3H]R(+)-7-OH-DPAT from Sprague-Dawley rat dopamine D3 receptor after 90 mins
Chain of D(3) dopamine receptor (P19020 whole entry): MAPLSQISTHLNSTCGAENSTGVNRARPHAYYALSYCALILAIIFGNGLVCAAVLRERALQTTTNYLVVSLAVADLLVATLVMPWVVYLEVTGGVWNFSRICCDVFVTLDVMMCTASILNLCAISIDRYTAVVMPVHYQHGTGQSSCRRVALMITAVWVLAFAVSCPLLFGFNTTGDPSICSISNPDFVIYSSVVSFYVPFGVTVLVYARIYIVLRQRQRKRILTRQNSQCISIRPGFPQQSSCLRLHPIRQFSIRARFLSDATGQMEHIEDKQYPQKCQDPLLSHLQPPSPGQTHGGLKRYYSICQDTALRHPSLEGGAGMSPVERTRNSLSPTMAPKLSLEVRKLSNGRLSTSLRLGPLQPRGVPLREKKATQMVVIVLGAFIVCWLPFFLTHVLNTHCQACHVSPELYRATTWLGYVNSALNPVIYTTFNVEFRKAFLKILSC

[2] = Displacement of [3H]SCH 23390 from Sprague-Dawley rat dopamine D1-like receptor after 90 mins
Rattus norvegicus [3] = species: Rattus norvegicus; experiment: Selectivity ratio of Ki for Sprague-Dawley rat dopamine D1-like receptor to Ki for Sprague-Dawley rat dopamine D3 receptor
[4] = target: D(1A) dopamine receptor (Homo sapiens) (UniProt P21728); experiment: Displacement of [3H]SCH-23390 from human cloned dopamine D1 receptor expressed in LhD1 cells at 10000 nM after 60 mins by scintillation counter; format: cell-based
Chain of D(1A) dopamine receptor (Homo sapiens) (P21728 whole entry): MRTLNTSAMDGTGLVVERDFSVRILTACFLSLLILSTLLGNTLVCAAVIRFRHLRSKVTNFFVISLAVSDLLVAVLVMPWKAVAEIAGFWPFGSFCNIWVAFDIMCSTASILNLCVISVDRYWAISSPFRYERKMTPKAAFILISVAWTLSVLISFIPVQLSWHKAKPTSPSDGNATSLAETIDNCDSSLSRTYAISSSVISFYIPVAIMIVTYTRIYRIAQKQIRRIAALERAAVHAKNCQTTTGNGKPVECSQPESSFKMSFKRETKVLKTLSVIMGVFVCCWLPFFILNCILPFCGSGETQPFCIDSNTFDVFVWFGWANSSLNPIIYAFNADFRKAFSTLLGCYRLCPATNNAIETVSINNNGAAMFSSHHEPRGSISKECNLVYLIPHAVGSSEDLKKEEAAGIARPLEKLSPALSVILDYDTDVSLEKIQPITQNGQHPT

Rattus norvegicus [5] = experiment: Induction of yawning in Sprague-Dawley rat at 0.01 mg/kg, sc after 60 mins; format: functional, organism-based; set-up: dose 0.01 mg/kg
Rattus norvegicus [6] = experiment: Induction of hypothermia in Sprague-Dawley rat at 3.2 mg/kg, sc after 60 mins; format: functional, organism-based; set-up: dose 3.2 mg/kg
Method in brief: (§1)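 Readout is the change in core body temperature in rats after subcutaneous agonist dosing. Statistical significance was assessed at P < 0.05, 0.005 and 0.001.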

Rattus norvegicus [7] = experiment: Induction of yawning in Sprague-Dawley rat at 0.01 to 10 mg/kg, sc after 60 mins; format: functional, organism-based
Rattus norvegicus [8] = experiment: Induction of yawning in sc dosed Sprague-Dawley rat after 60 mins; format: functional, organism-based
[9] = target: D(3) dopamine receptor (Homo sapiens) (UniProt P35462); experiment: Agonist activity at human dopamine D3 receptor expressed in CHOp cells assessed as […] quinpirole-induced mitogenesis after 24 hrs relative to quinpirole; format: functional, cell-based
Chain of D(3) dopamine receptor (Homo sapiens) (P35462 whole entry): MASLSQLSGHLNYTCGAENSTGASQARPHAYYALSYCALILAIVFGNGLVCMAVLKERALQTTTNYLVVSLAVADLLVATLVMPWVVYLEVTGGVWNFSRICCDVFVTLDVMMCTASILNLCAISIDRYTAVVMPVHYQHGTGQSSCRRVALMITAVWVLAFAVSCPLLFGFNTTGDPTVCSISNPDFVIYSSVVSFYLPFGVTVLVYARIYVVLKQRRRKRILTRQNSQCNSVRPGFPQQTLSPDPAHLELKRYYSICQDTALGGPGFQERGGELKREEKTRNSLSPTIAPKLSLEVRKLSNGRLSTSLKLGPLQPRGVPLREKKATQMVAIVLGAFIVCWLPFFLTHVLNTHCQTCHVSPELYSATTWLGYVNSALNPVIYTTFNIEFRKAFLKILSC
Method in brief: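 Mitogenesis functional assay on cloned human D3 receptor expressed in CHO cells. Quinpirole serves as the standard D3 agonist control. Readouts are EC50 and maximal stimulation, expressed as a percentage of the quinpirole maximum.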

Rattus norvegicus [10] = species: Rattus norvegicus; settings: Sprague-Dawley, 10 mg/kg
Rattus norvegicus [11] = experiment: Induction of yawning in Sprague-Dawley rat at 1 mg/kg, sc pre-treated with 32 mg/kg D3 receptor antagonist SB-277011A measured 30 mins post dose; format: functional, organism-based
Method in brief: (§2)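 The selective antagonist (D3: SB-277011A; D2: L-741,626) was given before the subcutaneous agonist dose. Yawning was then scored in rats.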

[12] = Aqueous solubility of the compound; format: physicochemical
Rattus norvegicus [13] = experiment: Induction of yawning in Sprague-Dawley rat at 1 mg/kg, sc pre-treated with 1 mg/kg D2 receptor antagonist L-741,626 measured 30 mins post dose; format: functional, organism-based; method in brief: as §2
Rattus norvegicus [14] = experiment: Induction of hypothermia in Sprague-Dawley rat at 10 mg/kg, sc after 60 mins; format: functional, organism-based; set-up: dose 10 mg/kg; method in brief: as §1
Rattus norvegicus [15] = experiment: Induction of yawning in Sprague-Dawley rat at 10 mg/kg, sc pre-treated with 32 mg/kg D3 receptor antagonist SB-277011A measured 30 mins post dose; format: functional, organism-based; method in brief: as §2
Rattus norvegicus [16] = experiment: Induction of yawning in Sprague-Dawley rat at 10 mg/kg, sc pre-treated with 1 mg/kg D2 receptor antagonist L-741,626 measured 30 mins post dose; format: functional, organism-based; method in brief: as §2
Rattus norvegicus [17] = experiment: Induction of yawning in Sprague-Dawley rat at 1 mg/kg, sc after 60 mins; format: functional, organism-based; set-up: dose 1 mg/kg
Rattus norvegicus [18] = experiment: Induction of hypothermia in Sprague-Dawley rat at 10 mg/kg, sc pre-treated with 1 mg/kg D2 receptor antagonist L-741,626 measured 30 mins post dose
Rattus norvegicus [19] = species: Rattus norvegicus; settings: Sprague-Dawley, 0.32 mg/kg
Rattus norvegicus [20] = species: Rattus norvegicus; settings: Sprague-Dawley, 10 mg/kg; remark: listed apart in the source
Rattus norvegicus [21] = experiment: Induction of yawning in Sprague-Dawley rat at 0.1 to 10 mg/kg, sc after 60 mins; format: functional, organism-based

Chain of D(2) dopamine receptor (P61169 whole entry): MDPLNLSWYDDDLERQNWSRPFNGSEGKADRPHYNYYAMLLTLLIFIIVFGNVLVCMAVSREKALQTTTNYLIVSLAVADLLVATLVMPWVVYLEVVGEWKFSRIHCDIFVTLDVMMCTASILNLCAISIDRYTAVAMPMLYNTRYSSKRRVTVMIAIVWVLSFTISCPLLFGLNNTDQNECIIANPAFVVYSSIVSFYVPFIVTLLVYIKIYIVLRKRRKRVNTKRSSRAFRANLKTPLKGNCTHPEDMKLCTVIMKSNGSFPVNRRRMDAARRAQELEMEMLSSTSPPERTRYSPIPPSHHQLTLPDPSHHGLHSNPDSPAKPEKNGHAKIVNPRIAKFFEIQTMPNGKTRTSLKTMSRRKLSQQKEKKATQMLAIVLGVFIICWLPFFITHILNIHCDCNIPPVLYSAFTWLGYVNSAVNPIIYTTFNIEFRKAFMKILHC

SMILES	pKi (D(2) dopamine receptor)	Ratio Ki (Rattus norvegicus [1])	pKi (D(3) dopamine receptor)	pKi [2]	Ratio Ki (Rattus norvegicus [3])	Activity (Rattus norvegicus [8])	solubility [12] [mg/mL]	other results
CCCN(CC[C@]1(O)CC[C@H](NC(=O)c2ccc3ccccc3c2)CC1)[C@H]1CCc2nc(N)sc2C1	5.45	3820	9.03	4.85	15100	–	–	–
CCCN(CC[C@H]1C[C@H](NC(=O)c2ccc3ccccc3c2)C1)[C@H]1CCc2nc(N)sc2C1	6.23	1420	9.39	5.21	14800	–	–	–
CCCN(CC[C@]1(O)C[C@H](NC(=O)c2ccc3ccccc3c2)C1)[C@H]1CCc2nc(N)sc2C1.Cl	–	–	–	–	–	Dose-dependent effect	> 100	Activity [4]: inactive; Activity (Rattus norvegicus [5]): Active; Activity (Rattus norvegicus [6]): inactive; Activity (Rattus norvegicus [7]): Active; Emax [9]: 103%; deltaT (Rattus norvegicus [10]): 0.75 °C; Activity (Rattus norvegicus [11]): inactive; Activity (Rattus norvegicus [13]): Active; Activity (Rattus norvegicus [14]): Active; Activity (Rattus norvegicus [15]): inactive; Activity (Rattus norvegicus [16]): Active; Activity (Rattus norvegicus [17]): Active; Activity (Rattus norvegicus [18]): Active
CCCN(CC[C@H]1CC[C@H](NC(=O)/C=C/c2ccccc2)CC1)[C@H]1CCc2nc(N)sc2C1	–	–	–	–	–	–	> 50	–
CCCN[C@H]1CCc2nc(N)sc2C1 [PRAMIPEXOLE]	–	–	9.35	< 5.00	–	Dose-dependent effect	–	deltaT (Rattus norvegicus [19]): 0.75 °C; Activity (Rattus norvegicus [14]): Active; inhibition (Rattus norvegicus [20]): Active
CCCN(CC[C@]1(O)CC[C@@H](NC(=O)c2ccc3ccccc3c2)CC1)[C@H]1CCc2nc(N)sc2C1	5.79	1040	8.80	4.94	7370	–	–	–
CCCN(CC[C@]1(O)C[C@@H](NC(=O)c2ccc3ccccc3c2)C1)[C@H]1CCc2nc(N)sc2C1.Cl	–	–	–	–	–	Dose-dependent effect	> 100	Activity (Rattus norvegicus [21]): Active; Activity (Rattus norvegicus [17]): Active
CCCN(CC[C@H]1C[C@@H](NC(=O)c2ccc3ccccc3c2)C1)[C@H]1CCc2nc(N)sc2C1	6.25	1630	9.46	5.51	8820	–	–	–
CCCN(CC[C@H]1CC[C@H](NC(=O)c2ccc3ccccc3c2)CC1)[C@H]1CCc2nc(N)sc2C1	–	–	–	< 5.30	–	–	> 50	–
